Measured values as given in ChEMBL document CHEMBL5247578, “Effective synthesis of benzimidazoles-imidazo[1,2-a]pyrazine conjugates: A comparative study of mono-and bis-benzimidazoles for antitumor activity” (Eur J Med Chem, 2019).

What was measured:
PC-3 [1] = test: Antiproliferative activity against human PC-3 cells assessed as cell growth at 0.00001 M incubated for 48 hrs by SRB assay relative to control; type: functional; details: read-out: Activity
SF-539 = test: Growth inhibition against human SF-539 cells incubated for 48 hrs by sulforhodamine B assay; type: functional
M14 = test: Antiproliferative activity against human M14 cells assessed as cell growth at 0.00000001 M incubated for 48 hrs by SRB assay relative to control; type: functional; details: dose 10 nM, read-out: Activity
NCI-H522 [2] = test: Antiproliferative activity against human NCI-H522 cells assessed as cell growth at 0.0000001 M incubated for 48 hrs by SRB assay relative to control; type: functional; details: dose 100 nM, read-out: Activity
RXF 393 = test: Antiproliferative activity against human RXF 393 cells assessed as cell growth at 0.0000001 M incubated for 48 hrs by SRB assay relative to control; type: functional; details: dose 100 nM, read-out: Activity
MOLT-4 [3] = test: Antiproliferative activity against human MOLT-4 cells assessed as cell growth at 0.0001 M incubated for 48 hrs by SRB assay relative to control; type: functional; details: read-out: Activity
Calf thymus DNA [4] = test: Displacement of ethidium bromide from calf thymus DNA assessed as Stern-Volmer quenching constant upto 85 uM by fluorescence based spectroscopic analysis; type: nucleic-acid assay; details: Bos taurus
MDA-MB-231 [5] = test: Antiproliferative activity against human MDA-MB-231 cells assessed as cell growth at 0.00001 M incubated for 48 hrs by SRB assay relative to control; type: functional; details: read-out: Activity
Calf thymus DNA [6] = test: Binding affinity to calf thymus DNA assessed as DNA intercalation by measuring change in melting temperature at 10 uM by thermal denaturation assay; type: nucleic-acid assay; details: Bos taurus
TK-10 [7] = test: Growth inhibition against human TK-10 cells assessed as total growth inhibitory concentration incubated for 48 hrs by sulforhodamine B assay; type: functional
OVCAR-5 = test: Antiproliferative activity against human OVCAR-5 cells assessed as cell growth at 0.0001 M incubated for 48 hrs by SRB assay relative to control; type: functional; details: read-out: Activity
DU-145 [8] = test: Antiproliferative activity against human DU-145 cells assessed as cell growth at 0.00000001 M incubated for 48 hrs by SRB assay relative to control; type: functional; details: dose 10 nM, read-out: Activity
Method in brief: (§1)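 NCI-60 five-dose screen over 10^-4–10^-8 M (10-fold dilutions). Cells grown in RPMI 1640 with 5% FBS and 2 mM L-glutamine, seeded at 5,000–40,000 cells/well and preincubated 24 h. Drug from DMSO stock, 48 h at 37 °C, 5% CO2. Adherent cells TCA-fixed and stained with 0.4% SRB; A515 read. Percent growth = (Ti−Tz)/(C−Tz)×100, or (Ti−Tz)/Tz×100 when Ti<Tz.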

OVCAR-4 = test: Antiproliferative activity against human OVCAR-4 cells assessed as cell growth inhibition by measuring lethal concentration incubated for 48 hrs by sulforhodamine B assay; type: functional; details: read-out: LC50 (the source's name)
SK-MEL-28 = test: Growth inhibition against human SK-MEL-28 cells incubated for 48 hrs by sulforhodamine B assay; type: functional
SF-268 = test: Antiproliferative activity against human SF-268 cells assessed as cell growth inhibition by measuring lethal concentration incubated for 48 hrs by sulforhodamine B assay; type: functional; details: read-out: LC50 (the source's name)
EKVX = test: Growth inhibition against human EKVX cells incubated for 48 hrs by sulforhodamine B assay; type: functional
HOP-92 = test: Antiproliferative activity against human HOP-92 cells assessed as cell growth at 0.0001 M incubated for 48 hrs by SRB assay relative to control; type: functional; details: read-out: Activity
Method in brief: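 NCI-60 five-dose screen (10^-4 to 10^-8 M). Cells grown in RPMI 1640 with 5% FBS and 2 mM L-glutamine, plated at 5,000-40,000 cells/well and preincubated 24 h. Drug given from DMSO stock, then 48 h at 37 °C, 5% CO2. For adherent lines, cells fixed with cold TCA, SRB-stained and read at 515 nm. Percent growth taken against time-zero and untreated control.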

TK-10 [9] = test: Antiproliferative activity against human TK-10 cells assessed as cell growth at 0.0001 M incubated for 48 hrs by SRB assay relative to control; type: functional; details: read-out: Activity
NCI-H522 [10] = test: Antiproliferative activity against human NCI-H522 cells assessed as cell growth at 0.00000001 M incubated for 48 hrs by SRB assay relative to control; type: functional; details: dose 10 nM, read-out: Activity
UO-31 = test: Antiproliferative activity against human UO-31 cells assessed as cell growth at 0.00000001 M incubated for 48 hrs by SRB assay relative to control; type: functional; details: dose 10 nM, read-out: Activity
DU-145 [11] = test: Antiproliferative activity against human DU-145 cells assessed as cell growth at 0.0000001 M incubated for 48 hrs by SRB assay relative to control; type: functional; details: dose 100 nM, read-out: Activity; method in brief: as §1
PC-3 [12] = test: Antiproliferative activity against human PC-3 cells assessed as cell growth at 0.00000001 M incubated for 48 hrs by SRB assay relative to control; type: functional; details: dose 10 nM, read-out: Activity
HCT-15 = test: Growth inhibition against human HCT-15 cells incubated for 48 hrs by sulforhodamine B assay; type: functional
SNB-19 [13] = test: Antiproliferative activity against human SNB-19 cells assessed as cell growth at 0.0000001 M incubated for 48 hrs by SRB assay relative to control; type: functional; details: dose 100 nM, read-out: Activity
HCC 2998 = test: Growth inhibition against human HCC 2998 cells assessed as total growth inhibitory concentration incubated for 48 hrs by sulforhodamine B assay; type: functional
Malme-3M = test: Antiproliferative activity against human Malme-3M cells assessed as cell growth inhibition by measuring lethal concentration incubated for 48 hrs by sulforhodamine B assay; type: functional; details: read-out: LC50 (the source's name)
IGROV-1 = test: Antiproliferative activity against human IGROV-1 cells assessed as cell growth at 0.00000001 M incubated for 48 hrs by SRB assay relative to control; type: functional; details: dose 10 nM, read-out: Activity
SF-295 = test: Growth inhibition against human SF-295 cells incubated for 48 hrs by sulforhodamine B assay; type: functional
MOLT-4 [14] = test: Antiproliferative activity against human MOLT-4 cells assessed as cell growth at 0.0000001 M incubated for 48 hrs by SRB assay relative to control; type: functional; details: dose 100 nM, read-out: Activity
MDA-MB-468 = test: Growth inhibition against human MDA-MB-468 cells assessed as total growth inhibitory concentration incubated for 48 hrs by sulforhodamine B assay; type: functional
HL-60 = test: Antiproliferative activity against human HL-60 cells assessed as cell growth inhibition by measuring lethal concentration incubated for 48 hrs by sulforhodamine B assay; type: functional; details: read-out: LC50 (the source's name)
SNB-19 [15] = test: Antiproliferative activity against human SNB-19 cells assessed as cell growth at 0.00000001 M incubated for 48 hrs by SRB assay relative to control; type: functional; details: dose 10 nM, read-out: Activity
NCI/ADR-RES = test: Antiproliferative activity against human NCI/ADR-RES cells assessed as cell growth at 0.0000001 M incubated for 48 hrs by SRB assay relative to control; type: functional; details: dose 100 nM, read-out: Activity
COLO 205 = test: Antiproliferative activity against human COLO 205 cells assessed as cell growth at 0.000001 M incubated for 48 hrs by SRB assay relative to control; type: functional; details: read-out: Activity; method in brief: as §1
MDA-MB-231 [16] = test: Antiproliferative activity against human MDA-MB-231 cells assessed as cell growth at 0.00000001 M incubated for 48 hrs by SRB assay relative to control; type: functional; details: dose 10 nM, read-out: Activity
MCF7 = test: Antiproliferative activity against human MCF7 cells assessed as cell growth at 0.0000001 M incubated for 48 hrs by SRB assay relative to control; type: functional; details: dose 100 nM, read-out: Activity

`COc1ccc(-c2cn3ccnc3c(-c3ccc4ncn(C5CCCCC5)c4c3)n2)cc1` showed a growth at 10 µM (PC-3 [1]) of 5%, a GI50 (SF-539) of 0.569 µM and a growth at 0.01 µM (M14) of 99%. For the same compound, the growth at 0.1 µM (NCI-H522 [2]) was 87%, the growth at 0.1 µM (RXF 393) was 104% and the growth at 100 µM (MOLT-4 [3]) was 22%. The KSV (Calf thymus DNA [4]) was 0.82 10^4/M, the growth at 10 µM (MDA-MB-231 [5]) was 12% and the ΔTm (Calf thymus DNA [6]) was 22 °C. For the same compound, the TGI (TK-10 [7]) was 68.9 µM, the growth at 100 µM (OVCAR-5) was 56% and the growth at 0.01 µM (DU-145 [8]) was 103%. For the same compound, the CC50 (OVCAR-4) was > 100 µM, the GI50 (SK-MEL-28) was 2.1 µM and the CC50 (SF-268) was > 100 µM. It also gave a GI50 (EKVX) of 3.04 µM, a growth at 100 µM (HOP-92) of 9% and a growth at 100 µM (TK-10 [9]) of -3%. The growth at 0.01 µM (NCI-H522 [10]) was 88%, the growth at 0.01 µM (UO-31) was 91% and the growth at 0.1 µM (DU-145 [11]) was 102%. It also gave a growth at 0.01 µM (PC-3 [12]) of 96%, a GI50 (HCT-15) of 0.722 µM and a growth at 0.1 µM (SNB-19 [13]) of 108%. For the same compound, the TGI (HCC 2998) was > 100 µM, the CC50 (Malme-3M) was > 100 µM and the growth at 0.01 µM (IGROV-1) was 96%. For the same compound, the GI50 (SF-295) was 0.361 µM, the growth at 0.1 µM (MOLT-4 [14]) was 109% and the TGI (MDA-MB-468) was > 100 µM. For the same compound, the CC50 (HL-60) was > 100 µM, the growth at 0.01 µM (SNB-19 [15]) was 107% and the growth at 0.1 µM (NCI/ADR-RES) was 94%. For the same compound, the growth at 1 µM (COLO 205) was 76%, the growth at 0.01 µM (MDA-MB-231 [16]) was 99% and the growth at 0.1 µM (MCF7) was 92%.
For `c1ccc(Cn2cnc3ccc(-c4nc(-c5ccc6c(c5)ncn6C5CCCCC5)cn5ccnc45)cc32)cc1`, the growth at 10 µM (PC-3 [1]) was -10%, the GI50 (SF-539) was 1.06 µM and the growth at 0.01 µM (M14) was 87%. The growth at 0.1 µM (NCI-H522 [2]) was 90%, the growth at 0.1 µM (RXF 393) was 105% and the growth at 100 µM (MOLT-4 [3]) was 4%. For the same compound, the KSV (Calf thymus DNA [4]) was 0.74 10^4/M, the growth at 10 µM (MDA-MB-231 [5]) was -63% and the ΔTm (Calf thymus DNA [6]) was 12 °C. For the same compound, the TGI (TK-10 [7]) was > 100 µM, the growth at 100 µM (OVCAR-5) was 21% and the growth at 0.01 µM (DU-145 [8]) was 99%. For the same compound, the CC50 (OVCAR-4) was > 100 µM, the GI50 (SK-MEL-28) was 2.43 µM and the CC50 (SF-268) was > 100 µM. The GI50 (EKVX) was 1.75 µM, the growth at 100 µM (HOP-92) was -80% and the growth at 100 µM (TK-10 [9]) was 13%. For the same compound, the growth at 0.01 µM (NCI-H522 [10]) was 93%, the growth at 0.01 µM (UO-31) was 91% and the growth at 0.1 µM (DU-145 [11]) was 98%. For the same compound, the growth at 0.01 µM (PC-3 [12]) was 95%, the GI50 (HCT-15) was 1.57 µM and the growth at 0.1 µM (SNB-19 [13]) was 103%. The TGI (HCC 2998) was 3.41 µM, the CC50 (Malme-3M) was > 100 µM and the growth at 0.01 µM (IGROV-1) was 97%. It also gave a GI50 (SF-295) of 1.42 µM, a growth at 0.1 µM (MOLT-4 [14]) of 114% and a TGI (MDA-MB-468) of 4.43 µM. For the same compound, the CC50 (HL-60) was > 100 µM, the growth at 0.01 µM (SNB-19 [15]) was 99% and the growth at 0.1 µM (NCI/ADR-RES) was 97%. The growth at 1 µM (COLO 205) was 92%, the growth at 0.01 µM (MDA-MB-231 [16]) was 102% and the growth at 0.1 µM (MCF7) was 90%.
